# S1P4 antagonist – antagonists of human S1P4 receptor; O95977; S1P4-expressing cells, antagonist mode, reporter read-out; inhibition, % at 4.98 µM; 220,000 tested, 0.26% active; AID 1510; in the data active = inhibition above about 29%;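 also: 0% = wells stimulated with agonist and 100% = vehicle wells without agonist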
# S1P4 ag – human S1P4 receptor agonism; 220,000 tested, 0.35% active; activation, % at 4.98 µM; O95977; AID 1509; S1P4-expressing cell line, agonist reporter assay; in the data active = activation above about 11%;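 also: 0% = DMSO vehicle and 100% = reference agonist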
# NPY-Y2 antag – NPY-Y2 (human) receptor antagonism. AID 793. 140,000 tested, 0.99% active. inhibition, % at 2.7 µM. P49146. NPY-Y2 expressing cells, antagonist mode;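 also: 0% = vehicle with agonist challenge and 100% = reference antagonist with challenge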
# Target sequence (P49146 whole entry, looked up): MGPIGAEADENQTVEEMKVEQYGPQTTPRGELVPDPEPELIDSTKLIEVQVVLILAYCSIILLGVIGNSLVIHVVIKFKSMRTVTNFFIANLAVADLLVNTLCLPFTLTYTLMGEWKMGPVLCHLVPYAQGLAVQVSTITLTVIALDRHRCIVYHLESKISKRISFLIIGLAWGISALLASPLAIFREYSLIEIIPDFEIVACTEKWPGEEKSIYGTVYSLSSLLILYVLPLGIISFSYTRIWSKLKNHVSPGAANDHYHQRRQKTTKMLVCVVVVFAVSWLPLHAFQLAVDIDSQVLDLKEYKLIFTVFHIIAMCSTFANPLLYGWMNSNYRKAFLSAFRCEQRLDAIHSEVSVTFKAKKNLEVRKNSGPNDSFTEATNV
# NPY-Y2 PAM-ag – potentiates or activates human NPY-Y2 receptor. P49146. activation, % at 3.6 µM. 220,000 tested, 0.45% active. cells expressing NPY-Y2, potentiator/agonist read-out; in the data active = activation above about 27%;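 also: cells stimulated with NPY near EC25 plus isoproterenol at EC100; 0% = vehicle plus submaximal agonist and 100% = vehicle plus saturating agonist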
# NPY-Y1 antag – antagonists of human neuropeptide Y receptor Y1 | P25929 | HEK293-CNG Y1 cells, membrane potential fluorescence; NPY at EC95, then isoproterenol | inhibition, % at 3.6 µM | 200,000 tested, 1% active | AID 1040;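 active = inhibition above the campaign mean inhibition of all tested compounds plus 3 SD, cut at about 20% in these data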;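 also: 0% = DMSO wells given NPY plus isoproterenol and 100% = isoproterenol alone without NPY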
#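 Test system – HEK293 Y1/CNG channel cell line · Also added – NPY agonist 25 nM, then isoproterenol 1 µM plus Ro 20-1724 25 µM · Compound dosing – one concentration, 3.6 µM, in 0.4% DMSO · Schedule – compound incubation 1 h at room temperature, readout 45 min post-stimulation · Technique – fluorescence, membrane potential probe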
# NPY-Y1 PAM-ag – human NPY-Y1 potentiation or agonism, primary screen | P25929 | NPY-Y1 expressing cells, potentiator/agonist activation | activation, % at 3.6 µM | 220,000 tested, 0.37% active; in the data active = activation above about 33%, passing the limit was not always enough;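 also: cells stimulated with NPY at EC10 then isoproterenol at EC100; 0% = low agonist plus stimulus and 100% = saturating agonist plus stimulus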
# NPY1 antag conf – human NPY-Y1 antagonism, confirmation. 1,200 tested, 21% active. inhibition, % at 3.6 µM. AID 1254. HEK293-CNG NPY-Y1, membrane potential fluorescence, cAMP; NPY challenge against isoproterenol-raised cAMP. shares compounds with NPY-Y1 antag; in the data active = inhibition above about 20%;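 also: 0% = vehicle with agonist plus stimulus and 100% = stimulus alone without agonist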
# NPY2 antag ctr – human NPY-Y2 antagonism in NPY-Y1 counter-screen. 1,200 tested, 28% active. HEK293 NPY-Y2 CNG membrane potential fluorescence; cells given NPY, then isoproterenol. shares compounds with NPY-Y1 antag. inhibition, % at 3.6 µM;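 also: 0% = DMSO with agonist challenge and 100% = reference antagonist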
# Numbers without * were called inactive; x = not tested or not shown; ! = not confirmed by another sample. The list is not random: actives were taken first. Their share in the collection is about 2.4%. Rule as the data show it, unless noted: active = inhibition above about 17%; inactive = the rest.
SMILES,S1P4 antagonist,S1P4 ag,NPY-Y2 antag,NPY-Y2 PAM-ag,NPY-Y1 antag,NPY-Y1 PAM-ag,NPY1 antag conf,NPY2 antag ctr
CC(=O)c1cccc(NC(=O)Cn2nc(-c3ccc(Cl)cc3)ccc2=O)c1,-2.5,0.8,x,-5.2,7.3,15.4,x,x
C/C(=N/NC(=O)CNC(=O)CCc1ccccc1)c1ccc(Cl)c(Cl)c1,-7.0,-0.2,x,-26.4,x,-24.2,x,x
O=C(O)CCN1C(=O)c2ccc(NC(=O)Cc3ccc(Cl)cc3)cc2C1=O,-22.3,2.4,x,6.8,0.5,-7.4,x,x
COc1cccc(NC(=O)Cn2c(=O)n(-c3ccccc3)c(=O)c3sccc32)c1,-5.6,-0.9,x,-0.5,0.6,8.3,x,x
CC(Nc1nc(N2CCNCC2)nc2ccccc12)c1ccccc1 (centres undefined),18.3,-1.4,x,-6.0,25.0*,-4.2,27.7*,35.5*
O=[N+]([O-])c1ccc(NCCNCCOc2nonc2-c2ccccc2)c([N+](=O)[O-])c1,14.5,0.5,x,-2.5,0.4,29.1,x,x
CCN(CC)c1ccc(NC(=O)COC(=O)CSc2ccc(Br)cc2C)cc1,-14.1,1.0,6.1,-4.9,5.0,-19.8,x,x
CCN1CCOC(CC(=O)Nc2ccc([N+](=O)[O-])cc2)C1=O (centres undefined),-2.7,-0.2,x,-1.7,x,17.6,x,x
CCCOc1ccc(S(=O)(=O)NCc2ccc(OC)cc2)cc1,-6.0,0.5,9.3,-42.4,28.2*,-42.7,8.8,12.0
CCOc1ccc2c(c1)C(C)=CC(C)(C)N2S(=O)(=O)c1ccc(C)cc1,3.6,-0.5,x,-23.9,56.9*,-28.0,39.4*,25.1*
COc1ccc(NC(=O)c2ccccc2-c2ccccc2)c(C)c1,-22.9,2.8,x,-3.7,2.0,-11.5,x,x
c1ccc2c(NCC3CCCO3)nc(N3CCOCC3)nc2c1 (centres undefined),-3.1,1.7,x,-1.8,-1.1,3.8,x,x
O=C(c1ccc(Cl)cc1)C1CCCN(Cc2cccn2-c2ccccn2)C1 (centres undefined),10.2,-2.5,x,-0.8,58.8*,-37.6,31.8*,31.4*
Cc1cc(NC(=O)COc2c(C)cccc2C)no1,-6.8,1.1,x,-8.1,-0.8,-4.3,x,x
CCOCCCNC(=O)CN1C(=O)/C(=C/c2ccccc2)Sc2ccccc21,-18.6,-0.2,3.3,0.5,3.8,1.0,x,x
COc1ccc(C2c3[nH]c4ccccc4c3CCN2CCCn2cccn2)c(C)c1C (centres undefined),24.2,-0.5,x,-16.9,36.4*,-15.3,18.6,19.6*
Cc1ccc(C)c(OCC(=O)N/N=C/c2c(C)nn(-c3ccccc3)c2Cl)c1,9.5,-3.1,11.9,-17.9,21.1*,-5.4,5.3,12.3
CC(NC1CCCCC1)C(=O)NN=C(c1ccccc1)c1ccccc1 (centres undefined),-1.1,-0.6,x,-18.7,3.1,8.1,x,x
CCCCOC(=O)c1ccc(NC(=S)NC(=O)c2c(Cl)cnn2C)cc1,12.2,4.0,8.0,-15.4,25.2*,-36.1,9.1,12.2
CCCCc1ccc(NC(=O)N2CCNC(=O)C2CC(=O)Nc2ccsc2C(=O)OC)cc1 (centres undefined),8.1,-1.9,x,14.8,x,6.2,x,x
COc1ccccc1-n1c(-c2ccccc2)c[n+]2c1CCc1ccccc1-2,-14.0,0.8,x,14.0,33.3*,-66.5,20.5*!,13.7
O=C(c1cnccn1)N1CCc2c([nH]c3ccccc23)C1c1cccc(Cl)c1 (centres undefined),-24.2,1.0,x,11.0,6.0,11.4,x,x
CCOC(=O)c1c(-c2ccccc2)csc1NC(=O)CSc1nc(C)cc(C)n1,1.8,0.7,9.2,-23.2,20.3*,-35.8,9.0,15.3
CCCn1c(SCc2ccc(Cl)cc2)nc2c1c(=O)[nH]c(=O)n2C,3.6,0.2,12.4,-8.4,23.9*,-33.4,22.5*,39.9*
C#CCn1c(=NC(=O)c2ccc(S(=O)(=O)N3CCCc4ccccc43)cc2)sc2cc(S(N)(=O)=O)ccc21,-36.9,1.4,4.6,-55.6,24.2*,-63.4,11.5,30.9*
O=C(NCCN1C(=O)S/C(=C\c2ccccc2F)C1=O)C1CCN(S(=O)(=O)c2cccs2)CC1,-13.6,-0.8,14.9,-4.2,20.3*,2.5,8.9,10.1

# From PubChem BioAssay
